Source: ChEMBL document CHEMBL1127783, “Sugar-linked dithiocarbamates as modulators of metabolic and genotoxic properties of N-nitroso compounds” (J Med Chem, 1994)

Tests used:
Rattus norvegicus [1] = test: Tested for exhalation of 14CO2 of compound (1.5mmol/kg, ip) was administered 1 h before and 5 h after the treatment of [14C]NDEA (28 mg/kg, 5 microCi/kg, ip) in experiment number 1; format: functional
How it was run: (§1)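 Male Sprague–Dawley rats (two per group) were fasted overnight. They received inhibitor or saline ip at 1.5 mmol/kg 1 h before and again after ip [¹⁴C]NDEA (28 mg/kg, 5 μCi/kg). Animals were then kept 24 h in an all-glass metabolism cage with air flow of 32 L/h. Exhaled air was dried over H₂SO₄, ¹⁴CO₂ was trapped in 1 N NaOH and counted, and the result is expressed as % of the given dose.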

Rattus norvegicus [2] = species: Rattus norvegicus; test: Tested in vitro for N-nitrosodimethylamine (NDMA) demethylase activity at 0.1 mM for 2 mM concentration of formaldehyde; format: functional
How it was run: (§2)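 Liver microsomal fraction from untreated male Sprague–Dawley rats with NADPH-generating system. NDMA substrate 0.1–1 mM; test compound 2–20 mM or DDTC 2 mM added. Formaldehyde and acetaldehyde formed measured as (2,4-dinitrophenyl)hydrazones. Mean ± SD of three separate experiments.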

Rattus norvegicus [3] = species: Rattus norvegicus; test: Tested in vitro for N-nitrosodimethylamine (NDMA) demethylase activity at 0.5 mM for 2 mM concentration of formaldehyde; format: functional; how it was run: as §2
Rattus norvegicus [4] = test: Tested for exhalation of 14CO2 of compound (1.5mmol/kg, ip) was administered 1 h before and 5 h after the treatment of [14C]NDEA (28 mg/kg, 5 microCi/kg, ip) in experiment number 2; format: functional; how it was run: as §1
Rattus norvegicus [5] = test: Tested for urinary excretion of radioactivity of compound (1.5mmol/kg, ip) was administered 1 hr before and 5 hr after the treatment of [14C]-NDEA (28 mg/kg, 5 microCi/kg, ip) in experiment number 1; format: functional, organism-based
How it was run: (§3)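 Male Sprague–Dawley rats, fasted overnight, two per group. Inhibitor 1.5 mmol/kg ip or saline, then [14C]NDEA 28 mg/kg (5 μCi/kg) ip 1 h later, then a second inhibitor dose. Rats kept 24 h in all-glass metabolism cages, urine collected into ice-cold flask with NaOH. Total urinary radioactivity and unchanged [14C]NDEA measured after extraction with internal standard; given as % of dose.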

Rattus norvegicus [6] = test: Tested for unchanged NDEA 24 h administration of [14C]-NDEA in urine in experiment number 1; format: functional; how it was run: as §3
Rattus norvegicus [7] = species: Rattus norvegicus; test: Tested in vitro for N-nitrosodimethylamine (NDMA) demethylase activity at 0.1 mM for 0 mM concentration of formaldehyde; format: functional; how it was run: as §2
Rattus norvegicus [8] = test: Tested for urinary excretion of radioactivity of compound (1.5 mmol/kg, ip) was administered 1 h before and 5 h after the treatment of [14C]-NDEA (28 mg/kg, 5 microCi/kg, ip) in experiment number 2; format: functional, organism-based; how it was run: as §3
Rattus norvegicus [9] = species: Rattus norvegicus; test: Tested in vitro for N-nitrosodimethylamine (NDMA) demethylase activity at 0.1 mM for 0 mM concentration of acetaldehyde; format: functional; how it was run: as §2
Rattus norvegicus [10] = species: Rattus norvegicus; test: Tested in vitro for N-nitrosodimethylamine (NDMA) demethylase activity at 1 mM for 2 mM concentration of formaldehyde; format: functional; how it was run: as §2
Rattus norvegicus [11] = species: Rattus norvegicus; test: Tested in vitro for N-nitrosodimethylamine (NDMA) demethylase activity at 0.1 mM for 2 mM concentration of acetaldehyde; format: functional; how it was run: as §2
Rattus norvegicus [12] = species: Rattus norvegicus; test: Tested in vitro for N-nitrosodimethylamine (NDMA) demethylase activity at 1 mM for 2 mM concentration of acetaldehyde; format: functional; how it was run: as §2
Rattus norvegicus [13] = species: Rattus norvegicus; test: Tested in vitro for N-nitrosodimethylamine (NDMA) demethylase activity at 0.5 mM for 2 mM concentration of acetaldehyde; format: functional; how it was run: as §2

`CCN(CC)C(=S)[S-].[Na+]` [DITIOCARB SODIUM] was tested, and the “Exhal+B1718ation of 14CO2” value (Rattus norvegicus [1]) was 17.2%, the Formaldehyde (Rattus norvegicus [2]) was 0.6 nM (mg of protein)-1 and the Formaldehyde (Rattus norvegicus [3]) was 0.3 nM (mg of protein)-1. The “Exhal+B1718ation of 14CO2” value (Rattus norvegicus [4]) was 20.5%, the Radioactivity in urine (Rattus norvegicus [5]) was 20.7% and the “Unchanged NDEA” value (Rattus norvegicus [6]) was 15.7%. The Formaldehyde (Rattus norvegicus [7]) was 4.8 nM (mg of protein)-1, the Radioactivity in urine (Rattus norvegicus [8]) was 17.8% and the Acetaldehyde (Rattus norvegicus [9]) was 0 nM (mg of protein)-1. The Formaldehyde (Rattus norvegicus [10]) was 0 nM (mg of protein)-1, the Acetaldehyde (Rattus norvegicus [11]) was 2.2 nM (mg of protein)-1 and the Acetaldehyde (Rattus norvegicus [12]) was 0.06 nM (mg of protein)-1. The Acetaldehyde (Rattus norvegicus [13]) was 0.6 nM (mg of protein)-1.
